The assay has as its target Sodium-dependent dopamine transporter (Rattus norvegicus, UniProt P23977). Briefly: Inhibition of [3H]3-beta-(p-fluorophenyl)tropane-2beta-carboxylic acid methyl ester binding to Dopamine transporter in rat striatal membranes. It counts as cell membranes, Membrane. A digest of the protocol:
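Male Sprague-Dawley rat (250-350 g) striata, frozen at -70 °C, homogenized in 10 mM phosphate buffer pH 7.4 with 0.32 M sucrose; 40000g pellet washed, resuspended at 1.0 mg/mL tissue. 0.5 nM [3H]-23 incubated 2 h on ice; filtration onto polyethylenimine-soaked GF/B filters, scintillation counting. IC50 from 10-12-point competition curves, 3-4 assays.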
Sodium-dependent dopamine transporter, sequence (P23977 whole entry): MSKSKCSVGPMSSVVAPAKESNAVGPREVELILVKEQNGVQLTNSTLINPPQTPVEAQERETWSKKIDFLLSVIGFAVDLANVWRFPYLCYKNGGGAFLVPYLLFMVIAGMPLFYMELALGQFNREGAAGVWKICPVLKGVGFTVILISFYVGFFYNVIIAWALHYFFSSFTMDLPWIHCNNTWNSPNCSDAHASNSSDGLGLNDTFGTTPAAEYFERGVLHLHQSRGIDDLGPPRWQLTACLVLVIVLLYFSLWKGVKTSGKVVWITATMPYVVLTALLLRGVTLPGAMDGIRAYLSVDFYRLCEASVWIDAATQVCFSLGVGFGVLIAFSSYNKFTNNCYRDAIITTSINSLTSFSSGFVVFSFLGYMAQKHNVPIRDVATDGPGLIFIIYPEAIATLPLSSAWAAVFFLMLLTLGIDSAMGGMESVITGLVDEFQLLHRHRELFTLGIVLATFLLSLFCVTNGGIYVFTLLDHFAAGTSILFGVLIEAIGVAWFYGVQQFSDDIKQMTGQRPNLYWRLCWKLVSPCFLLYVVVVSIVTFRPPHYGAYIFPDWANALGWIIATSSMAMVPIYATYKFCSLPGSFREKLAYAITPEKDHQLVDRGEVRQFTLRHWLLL
As usually defined, the IC50 is the point on the concentration scale where inhibition reaches its midpoint. A low value points to greater potency. Regarding `CN1C2CC[C@@H]1C[C@H](OC(=O)c1ccccc1)C2C(=O)OCCc1ccc(N=[N+]=[N-])cc1` (stereo partly drawn), the IC50 was determined as 227 nM.

In turn, `CN1C2CC[C@@H]1C[C@H](OC(=O)c1ccccc1)C2C(=O)OCCc1ccccc1` (stereo partly drawn) registered an IC50 of 248 nM.

`CN1C2CC[C@@H]1C[C@H](OC(=O)c1ccccc1)C2C(=O)OCc1ccccc1` (stereo partly drawn) gave an IC50 of 257 nM.

Regarding `CN1C2CC[C@@H]1C[C@H](OC(=O)c1ccccc1)C2C(=O)Oc1ccccc1` (stereo partly drawn), the IC50 stood at 112 nM. This IC50 lies about 2.3-fold lower than the previous one.

Compound `CN1C2CC[C@@H]1C[C@H](OC(=O)c1ccccc1)C2C(=O)OCCc1ccc(Cl)cc1` (stereo partly drawn) registered an IC50 of 271 nM. This IC50 lies about 2.4-fold higher than the previous one.

The compound `CC(=O)OCC1C2CC[C@H](C[C@@H]1OC(=O)c1ccccc1)N2C` (stereo partly drawn) displayed an IC50 of 272 nM.

In turn, `CN1C2CC[C@@H]1C[C@H](OC(=O)c1ccccc1)C2C(=O)OCCc1ccc(NC(=O)CBr)cc1` (stereo partly drawn) showed an IC50 of 61 nM. This IC50 lies about 4.5-fold lower than the previous one.

Compound `CN1C2CC[C@@H]1C[C@H](OC(=O)c1ccccc1)C2C(=O)OCCCc1ccccc1` (stereo partly drawn) came in with a 50% inhibitory concentration (IC50) of 139 nM.

`CN1C2CC[C@@H]1C[C@H](OC(=O)c1ccccc1)C2C(=O)OCCc1ccc([N+](=O)[O-])cc1` (stereo partly drawn): the IC50 was found to be 601 nM.

Consider `CN1C2CC[C@@H]1C[C@H](OC(=O)c1ccccc1)C2C(=O)OCCc1ccc(N)cc1` (stereo partly drawn), for which the IC50 was 72 nM.

As for `CN1[C@@H]2CC[C@H]1C[C@H](OC(=O)c1ccccc1)C2`, the IC50 came to 5180 nM.

Take `CNC(=O)C1C2CC[C@H](C[C@@H]1OC(=O)c1ccccc1)N2C` (stereo partly drawn): the IC50 was 3180 nM.

The compound `CN1C2CC[C@@H]1C[C@H](OC(=O)c1ccccc1)C2CO` (stereo partly drawn) came in with an IC50 of 561 nM.

The compound `CN1C2CC[C@@H]1C[C@H](OC(=O)c1ccccc1)C2C(=O)OC/C=C/c1ccccc1` (stereo partly drawn) had a 50% inhibitory concentration (IC50) of 371 nM.

`CCOC(=O)C1C2CC[C@H](C[C@@H]1OC(=O)c1ccccc1)N2C` (stereo partly drawn) registered an IC50 of 130 nM.

In the case of `CCOC(=O)CCC(=O)Nc1ccc(CCOC(=O)C2C3CC[C@H](C[C@@H]2OC(=O)c2ccccc2)N3C)cc1` (stereo partly drawn), the IC50 was found to be 86 nM.

With `CCCOC(=O)C1C2CC[C@H](C[C@@H]1OC(=O)c1ccccc1)N2C` (stereo partly drawn), the IC50 was found to be 191 nM.

In the case of `CN1C2CC[C@@H]1C[C@H](OC(=O)c1ccccc1)C2C(=O)OCCc1ccc(N=C=S)cc1` (stereo partly drawn), the IC50 worked out at 196 nM.

Values taken from ChEMBL document CHEMBL1126011 (J Med Chem, 1992).
